One compound from ChEMBL document CHEMBL2202989, “New adamantane phenylalkylamines with σ-receptor binding affinity and anticancer activity, associated with putative antagonism of neuropathic pain” (J Med Chem, 2012) can be followed below.

The structures appear in SMILES notation.

One experiment deals with OVCAR-5. Briefly: Growth inhibition of human OVCAR5 cells after 48 hrs by SRB assay. Type of experiment: functional. The settings on record: OVCAR-5, 48 h. A digest of the protocol:
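Cells grown in RPMI 1640 with 5% heat-inactivated FCS, 2 mM L-glutamine and antibiotics, 37 °C, 5% CO2. Seeded at 3500–30000 cells/well and left 24 h before dosing. DMSO solutions added at 10-fold dilutions from 100 to 0.01 μM for 48 h. Cells TCA-fixed and SRB-stained, absorbance read at 540 nm; GI50 derived against the time-zero plate.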

For another experiment, the system named is IGROV-1. Briefly: Induction of apoptosis in human IGROV1 cells assessed as healthy cells at 15 uM using annexin V/7-AAD by FACS analysis (reference value: 86 %). Type of experiment: functional.

Regarding `CN1CCN(CCCc2ccc(C(c3ccccc3)C34CC5CC(CC(C5)C3)C4)cc2)CC1` (centres undefined), in the experiment on OVCAR-5, the GI50 turned out to be 3.6 µM and net growth stopped (TGI) at 6.9 µM. Besides, the CC50 in the experiment on OVCAR-5 (read-out: LC50 (the source's name)) was 0.0102 µM. Besides, the Activity with IGROV-1 came to 35%.
